According to article PMC5372383 (Nature, 2017):

How the values were obtained:
MOLM-13 cells = test: JQ1 proliferation / viability; format: cell-based, human; settings: MOLM-13, sgRNA depletion; proliferation normalized to DMSO, n = 5
In short: (§1)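 MLL-rearranged leukaemia lines were grown in RPMI with 10% FBS, 2 mM L-glutamine, penicillin/streptomycin and plasmocin. Cells were transduced with sgRNAs (MOLM-13) or shNT/shENL shRNAs (panel) by spin infection (1500 rcf, 35°C, 90 min), then selected or sorted 48 h post infection. They were exposed to JQ1 or DMSO, and viability was read by CellTiter-Glo luminescence. MOLM-13 proliferation was normalised to DMSO.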

leukaemia cell lines = format: cell-based, human; settings: shENL vs shNT, MLL-rearranged leukaemia cells, n = 3
In short: as §1

HeLa cells = test: JQ1 proliferation in HeLa cells; format: cell-based, human; settings: GFP, AF9 or ENL sgRNAs, n = 5
In short: (§2)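 HeLa and U2OS cells were kept in DMEM with 10% FBS, 2 mM L-glutamine, penicillin/streptomycin and plasmocin. They were transduced with GFP, AF9 or ENL sgRNAs by spin infection at 1500 rcf, 35°C for 90 min, then selected or sorted 48 h after infection. Cells were treated with JQ1, and viability was measured by CellTiter-Glo luminescence.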

U2OS cells = test: JQ1 proliferation in U2OS cells; format: cell-based, human; settings: GFP, AF9 or ENL sgRNAs, n = 5
In short: as §2

iCas9-MOLM-13 cells = test: RNA-seq of JQ1-treated iCas9-MOLM-13 cells; format: cell-based, human; settings: iCas9-MOLM-13, 50 nM JQ1 24 h vs DMSO
[1] = target: ENL YEATS mutants (alanine mutation of the “R-Kac”-binding residues), ITC; test: ITC

Compound | sensitivity to JQ1 on depletion of ENL or other SEC components (MOLM-13 cells) | JQ1 sensitivity on ENL silencing (leukaemia cell lines) | JQ1 sensitivity on ENL silencing, HeLa (HeLa cells) | JQ1 sensitivity on ENL silencing, U2OS (U2OS cells) | JQ1-induced transcriptional changes on ENL depletion, including MYC (iCas9-MOLM-13 cells) | fold affinity drop against the wild type [1] [fold]
Cc1sc2c(c1C)C(c1ccc(Cl)cc1)=N[C@@H](CC(=O)OC(C)(C)C)c1nnc(C)n1-2 [JQ1] | sensitized MOLM-13 cells | Increased JQ1 sensitivity | not in HeLa | not in HeLa or U2OS cells | markedly enhanced JQ1-induced transcriptional changes | –
H3_(17–28)K27ac peptide (from UniProt P68431 18-29) | – | – | – | – | – | 2.3
